Source: PubChem BioAssay (several laboratories)
Rows were chosen to be rich in hits. Some 1.2% of all compounds tested hit in one or more screens of this group.
GC-B act – human GC-B receptor activators, primary screen, HEK293 GC-B cells, cGMP TR-FRET, EC30 CNP | Atrial natriuretic peptide receptor 2 (Homo sapiens), P20594 | activation, % at 10 µM | 0.11% of 370,000 active | 0% at EC30 CNP, 100% saturating CNP;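 active means activation at 10 µM reaching about 35% in either raw or pattern-adjusted values, limit read from the data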
Fh CTSL1 inh – Fasciola hepatica cathepsin L1 inhibitors, primary screen, counter-screen for PFM18AAP inhibitor project, biochemical, QFRET, fluorogenic peptide substrate. recombinant F. hepatica cathepsin L1, Z-Leu-Arg-MCA fluorescence. inhibition, % at 5.96 µM. 0.49% of 300,000 active. AID 1906, 2009;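 active means inhibition above the mean of all tested compounds plus 3 SD, set per screening campaign, cut at about 17% in these data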
NPR1 activator – GC-A stimulated cGMP production enhancers – HEK293 GC-A cells, cGMP TR-FRET, EC30 ANP, primary screen. 0% at EC30 ANP, 100% saturating ANP. activation, % at 10 µM. 0.14% of 370,000 active. AID 1671463, 2021; in the data active means activation above about 40%
ASAP1 inh – inhibitors of human ASAP1 ArfGAP activity, primary screen, biochemical, fluorescence polarization. ASAP1-stimulated ARF1 GTP hydrolysis, GDP FP detection. inhibition, % at 16.5 µM. 0.19% of 360,000 active. AID 624377, 2012; in the data active means inhibition above about 25%
HCV core dimer – inhibitors of HCV core protein dimerization, primary screen, biochemical, TR-FRET, high-throughput | TR-FRET GST/Flag-core106 dimerization, 1536-well | inhibition, % at 5 µM | 0.33% of 300,000 active;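 active means inhibition above the mean of all tested compounds plus 3 SD, set per screening campaign, cut at about 45% in these data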
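Assay system: GST-tagged and Flag-tagged HCV core protein residues 1-106 / Times: compound-protein-antibody incubation 4 h at 22.5 °C / Signal: time-resolved FRET, ex 340 nm, em 617 and 671 nm / Evaluation: % inhibition based on acceptor/donor emission ratio / Benchmarks: wells lacking GST-core106 and wells with excess unlabelled core106 / Repeats: singlicate, one well per compound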
ARFGAP1 inh – inhibitors of rat ARFGAP1 GAP activity, primary screen, biochemical, fluorescence polarization, GDP tracer. 0.26% of 360,000 active. Arfgap1-stimulated ARF1 GTP hydrolysis, GDP FP detection. inhibition, % at 16.5 µM. ADP-ribosylation factor GTPase-activating protein 1 (Rattus norvegicus), Q62848. AID 651572, 2012;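 active means inhibition above a per-plate limit, mean inhibition of low control wells plus 3 SD, cut at about 25% in these data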
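System: truncated rat Arfgap1 GAP domain / Medium: HEPES-based buffer, pH 7.5 / Also added: N-terminally truncated human ARF1-GTP substrate / Incubation: enzyme reaction 120 min at 25 °C after 20 min preincubation / Measured by: FP of antibody-bound GDP Alexa 633 tracer, ex 620/em 688 nm / Replicates: singlicate, each compound tested once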
ASAP1 inh confirm – ASAP1 GAP activity inhibitors, confirmation, biochemical, fluorescence polarization, human, triplicate. inhibition, % at 16.5 µM. ASAP1-stimulated Arf1 GTPase, GDP fluorescence polarization. 37% of 620 active. shares compounds with ASAP1 inh;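 active means mean inhibition over triplicates exceeds the hit threshold derived for the earlier primary screening run, cut at about 25% in these data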
ARFGAP1 inh conf – ARFGAP1 inhibitor hit confirmation, biochemical, fluorescence polarization, triplicate. ARFGAP1-stimulated ARF1 GTP hydrolysis, GDP tracer FP. 30% of 890 active. inhibition, % at 16.5 µM. shares compounds with ARFGAP1 inh;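 active means average inhibition over triplicates above the hit cutoff set in the earlier primary screen, cut at about 25% in these data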
Numbers stand for hits; 0 = inactive; - = not tested or not shown; ! = not confirmed by another sample.

SMILES	GC-B act	Fh CTSL1 inh	NPR1 activator	ASAP1 inh	HCV core dimer	ARFGAP1 inh	others
CC[C@@H](CO)NC(=O)[C@@H]1C=C2c3cccc4c3c(cn4C)C[C@H]2N(C)C1	0	17!	0	0	0	0
O=C1NC(=S)N(C2CC2)C(=O)/C1=C/c1ccc2c(c1)CCN2CCCCl	0	0	0	0	0	0
CN1C(=O)C(=Cc2ccc(Sc3ccccc3)o2)C(=O)N(C)C1=S	0	0	0	0	0	0
COP(=O)(OC)C(NC(C)=O)C(Cl)(Cl)Cl (stereo not drawn)	0	0	0	26	0	0	ASAP1 inh confirm=0
CN(C(=O)Oc1cccc2cccnc12)c1ccccc1	0	0	0	0	0	0
O=C(NCC(c1cccnc1)N1CCOCC1)Oc1ccccc1 (stereo not drawn)	0	0	0	0	0	0
Cc1ccc(-n2c(C)cc(/C=C3/C(=O)NC(=O)N(Cc4ccco4)C3=O)c2C)cc1	0	0	0	0	0	0
CN(c1ccc(OCC(=O)N2CCN(C/C=C/c3ccccc3)CC2)cc1)S(=O)(=O)c1cccs1	0	0	0	0	0	27	ARFGAP1 inh conf=0
CCSc1nnc(C(N)Cc2ccccc2)o1 (stereo not drawn)	0	0	0	29	0	0	ASAP1 inh confirm=0
CCOc1ccc(CN2CCCC(C(=O)c3ccccc3OC)C2)cc1 (stereo not drawn)	0	0	0	0	0	0
CCCNC(=O)N1[C@H]2CC[C@@H]1C(C(=O)OC)=C(c1cc3ccccc3s1)C2	0	0	0	0	0	0
CCC(C)/C=C(C)/C=C/C1=CC2=C(Cl)C(=O)C(C)(OC(C)=O)C(=O)C2=CO1 (stereo not drawn)	-	21	-	-	0	-
O=C1NC(=O)C(Nc2ccc(Cl)c(Cl)c2)C(=O)N1	0	-	0	47	-	0
CCCCCN1C(=O)c2cc(OC)ccc2[C@@]2(C(=O)OCC)Cc3cc(OC)ccc3[C@@H]12	0	-	0	0	-	0
Cc1cccc(NC2=NCCCS2)c1	0	0	0	0	0	0
Clc1ccc(C(c2ccc(Cl)cc2)n2cc[n+](CC(OCc3ccc(Cl)cc3Cl)c3ccc(Cl)cc3Cl)c2)cc1 (stereo not drawn)	0	0	0	0	0	28	ARFGAP1 inh conf=81
Clc1ccc(COC(Cn2ccnc2)c2ccc(Cl)cc2Cl)cc1 (stereo not drawn)	0	0	0	0	0	0
Cc1cc(OCC(=O)N2CCC(C(=O)O)(c3ccccc3)CC2)c2c(C)c(C)c(=O)oc2c1	0	18	0	0	0	0
COc1ccc(C(=O)NC(=S)N2C[C@H]3C[C@H](C2)c2cccc(=O)n2C3)cc1	0	0	0	0	0	34	ARFGAP1 inh conf=0
Cc1ccc(/C=C2\C(=O)NC(=O)N(Cc3ccccc3Cl)C2=O)o1	0	0	0	28	0	0	ASAP1 inh confirm=0
Cc1ccc(N2C(=O)CC(=O)NC2=O)cc1	0	0	0	0	0	0
C[n+]1c2ccccc2nc2ccc(NCCO)cc21	0	38	0	0	0	0
Cc1ccccc1-n1c(O)c(/C=N/Nc2nc3c(c(=O)n(C)c(=O)n3C)n2C)c(=O)[nH]c1=S	0	0	0	0	0	26	ARFGAP1 inh conf=0
Cc1ccc(/C=C2\C(=O)NC(=S)N(c3cccc(F)c3)C2=O)o1	0	0	0	0	0	0
O=C1CC2OCC=C3CN4CCC56c7cc([N+](=O)[O-])ccc7N1C5C2C3CC46 (stereo not drawn)	0	0	0	0	0	0
SMILES	GC-B act	Fh CTSL1 inh	NPR1 activator	ASAP1 inh	HCV core dimer	ARFGAP1 inh	others
OC12Oc3ccccc3C=C1N1CCC2CC1 (stereo not drawn)	0	0	0	0	0	25	ARFGAP1 inh conf=0
O=C(Nc1ccc(OC(=O)N2CCCCC2)cc1)N1CCOCC1	0	0	0	0	0	0
CC(=O)c1ccc2c(c1)C1C(Cl)C(Sc3ccccc3[N+](=O)[O-])CC1C(c1ccccc1[N+](=O)[O-])N2 (stereo not drawn)	75	0	0	0	54	0
O=C1NC(=O)C(=Cc2ccc(-c3ccc(Cl)cc3)o2)C(=O)N1	-	0	-	-	0	-
COC(=O)C1=C(c2ccc(OC)c(OC)c2)C[C@@H]2CC[C@H]1N2C(=O)NCCOc1ccccc1	0	-	0	0	-	0
O=C1NC(=S)N(c2ccc(F)cc2)C(=O)/C1=C/c1ccco1	-	0	-	-	77	-
Cc1cc(/C=C2\C(=O)NC(=O)N(c3ccc(Cl)cc3)C2=O)c(C)n1-c1sc2c(c1C#N)CCCC2	0	0	0	0	47	0
CCOC(=O)c1c(NS(=O)(=O)c2ccccc2)n(CCCOC)c2nc3ccccc3nc12	0	0	0	0	0	34	ARFGAP1 inh conf=0
COC(=O)C1=C(c2ccc(-c3ccccc3)c(F)c2)C[C@@H]2CC[C@H]1N2C(=O)N1CCC(C)CC1	0	-	0	0	-	0
COC(=O)c1c(C)n(Cc2ccco2)c2ccc(O)cc12	0	0	47	0	0	0
CN1/C(=C\C=C\C2=[N+](C)c3ccc4ccccc4c3C2(C)C)C(C)(C)c2ccccc21	-	0	-	-	0	-
CCOC(=O)c1ccc(N=Cc2c(O)n(-c3ccc(OC)cc3)c(=S)[nH]c2=O)cc1	0	0	0	0	0	0
CCCNC(=O)N1[C@H]2CC[C@@H]1C(C(=O)OC)=C(c1c(C)noc1C)C2	0	-	0	0	-	0
CN1/C(=C\C=C2C(=O)NC(=O)NC2=O)C(C)(C)c2ccccc21	0	20	0	0	0	0
